{"source": "ChEMBL document CHEMBL4602675", "about": "“The Marine Natural Product Manzamine A Inhibits Cervical Cancer by Targeting the SIX1 Protein” (J Nat Prod, 2020)", "key": {"SiHa [1]": {"tested_on": "SiHa", "experiment": "Induction of apoptosis in human SiHa cells assessed as early apoptotic cells at 4 uM after 48 hrs by Annexin V-FITC/PI double staining based flow cytometric analysis (reference value: 2.4%)", "format": "functional"}, "[2]": {"molecular_target": "Protein E6 (Human papillomavirus 16) (UniProt P03126)", "sequence (P03126 whole entry)": "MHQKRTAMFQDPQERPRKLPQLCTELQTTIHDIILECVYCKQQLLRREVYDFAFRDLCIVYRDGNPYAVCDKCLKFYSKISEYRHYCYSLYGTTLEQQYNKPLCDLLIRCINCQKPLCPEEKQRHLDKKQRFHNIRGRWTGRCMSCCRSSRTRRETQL", "experiment": "Inhibition of Human papillomavirus type16 derived E6 in human CaSki cells assessed as increase in p53 protein expression at 2 to 4 uM after 48 hrs by Western blot analysis", "format": "cell-based", "conditions": "Ca-Ski", "summary_of_the_method": "(§1)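 Cells were seeded at 1 × 10^6 per 100 mm dish and treated next day with 2 or 4 μM for 48 h. They were trypsinised, PBS-washed and lysed in RIPA with protease inhibitors. Equal protein was run on SDS-PAGE and transferred to PVDF. Primary antibodies were used at 1:500, with BSA 3% for blocking and antibodies for CK2α, Rb and pRb, otherwise 5% milk in TBST. HRP secondary at 1:2000, chemiluminescence detection.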"}, "SiHa [3]": {"tested_on": "SiHa", "experiment": "Cell cycle arrest in human SiHa cells assessed as accumulation at G0/G1 phase at 4 uM after 72 hrs by propidium iodide staining based flow cytometric analysis (reference value: 72.8%)", "format": "functional", "summary_of_the_method": "(§2)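 Cells in DMEM/10% FBS at 37 °C, 5% CO2 were given 4 μM for 24, 48 or 72 h, with DMSO as control. After trypsinization they were fixed in chilled 70% ethanol on ice for 30 min, treated with RNase A (1 mg/mL) for 30 min at room temperature, and stained with PI (20 μg/mL). At least 10 000 events were read by flow cytometry to give sub-G1, G0/G1, S and G2/M fractions; mean ± SEM.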"}, "[4]": {"molecular_target": "T1, Homeobox protein SIX1 (Homo sapiens) (UniProt Q15475)", "T1 sequence (whole entry)": "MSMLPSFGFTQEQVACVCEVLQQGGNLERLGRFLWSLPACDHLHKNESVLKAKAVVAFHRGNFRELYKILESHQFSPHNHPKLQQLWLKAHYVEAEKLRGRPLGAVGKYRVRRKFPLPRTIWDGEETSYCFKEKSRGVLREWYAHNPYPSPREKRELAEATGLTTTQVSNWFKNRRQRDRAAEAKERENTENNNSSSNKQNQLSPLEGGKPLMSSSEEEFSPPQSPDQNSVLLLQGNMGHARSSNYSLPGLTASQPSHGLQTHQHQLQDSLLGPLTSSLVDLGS", "experiment": "Potency index, ratio for inhibition activity of apigenin to test compound for inhibition of SIX1 in human SiHa cells after 48 hrs by Western blot analysis", "format": "cell-based", "summary_of_the_method": "(§3)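 Cells plated at 1 × 10^6 per 100 mm dish and treated next day for 48 h with test compound (2 or 4 μM) or apigenin (10, 20 or 40 μM). RIPA lysates with protease inhibitors; equal protein loaded for SDS-PAGE, then PVDF transfer. Blocked in 5% milk/TBST (3% BSA for CK2α); anti-SIX1 or anti-CK2α 1:500, HRP secondary 1:2000; chemiluminescent detection.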"}, "[5]": {"molecular_target": "T2, Protein E7 (Human papillomavirus 16) (UniProt P03129)", "T2 sequence (whole entry)": "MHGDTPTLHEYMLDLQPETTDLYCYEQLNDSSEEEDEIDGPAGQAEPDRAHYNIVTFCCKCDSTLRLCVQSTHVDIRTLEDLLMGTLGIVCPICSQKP", "experiment": "Inhibition of Human papillomavirus type16 derived E7 in human SiHa cells assessed as decrease in phosphorylation of Rb at 2 to 4 uM after 48 hrs by Western blot analysis", "format": "cell-based", "summary_of_the_method": "as §1"}, "Keratinocyte": {"tested_on": "Keratinocyte", "experiment": "Cytotoxicity against human Keratinocytes assessed as reduction in cell viability 2 to 4 uM incubated up to 72 hrs by CellTiter-Glo assay", "format": "cell-based"}, "C-33-A [6]": {"tested_on": "C-33-A", "experiment": "Cell cycle arrest in human C33A cells assessed as accumulation at G0/G1 phase at 4 uM after 24 hrs by propidium iodide staining based flow cytometric analysis (reference value: 58.4%)", "format": "functional", "summary_of_the_method": "as §2"}, "[7]": {"molecular_target": "T1, Homeobox protein SIX1 (Homo sapiens)", "experiment": "Inhibition of SIX1 in human C33A cells at 2 to 4 uM after 48 hrs by Western blot analysis", "format": "cell-based", "conditions": "C-33-A", "summary_of_the_method": "as §1"}, "HeLa [8]": {"tested_on": "HeLa", "experiment": "Induction of apoptosis in human HeLa cells assessed as late apoptotic cells at 4 uM after 48 hrs by Annexin V-FITC/PI double staining based flow cytometric analysis (reference value: 4.4%)", "format": "functional"}, "Ca-Ski": {"tested_on": "Ca-Ski", "experiment": "Cell cycle arrest in human CaSki cells assessed as accumulation at G2/M phase at 4 uM after 48 hrs by propidium iodide staining based flow cytometric analysis (reference value: 29.5%)", "format": "functional", "summary_of_the_method": "as §2"}, "SiHa [9]": {"tested_on": "SiHa", "experiment": "Cell cycle arrest in human SiHa cells assessed as increase in accumulation at G0/G1 phase at 4 uM incubated for 24 hrs by propidium iodide staining based flow cytometric analysis", "format": "functional", "summary_of_the_method": "(§4)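 Cells in DMEM with 10% FBS, 2 mM L-glutamine, pen-strep, 37 °C, 5% CO2; seeded and left overnight, then treated at 4 μM with DMSO as control. Harvested by trypsin at 24, 48 or 72 h, fixed in chilled 70% ethanol 30 min on ice, RNase A (1 mg/mL) 30 min at room temperature, PI (20 μg/mL). Flow cytometry, ≥10 000 events, G0/G1, S, G2/M fractions; mean ± SEM.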"}, "HeLa [10]": {"tested_on": "HeLa", "experiment": "Cell cycle arrest in human HeLa cells assessed as accumulation at Sub G1 phase at 4 uM after 72 hrs by propidium iodide staining based flow cytometric analysis (reference value: 3.5%)", "format": "functional", "summary_of_the_method": "as §2"}, "SiHa [11]": {"tested_on": "SiHa", "experiment": "Cell cycle arrest in human SiHa cells assessed as increase in accumulation at G0/G1 phase at 4 uM incubated for 48 hrs by propidium iodide staining based flow cytometric analysis", "format": "functional", "summary_of_the_method": "as §4"}, "HeLa [12]": {"tested_on": "HeLa", "experiment": "Inhibition of colony formation in human HeLa cells at 2 to 4 uM afer 1 week by crystal violet staining based assay", "format": "functional, cell-based", "summary_of_the_method": "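Cells were grown in DMEM with 10% FBS, seeded at 1 × 10^3 cells/ml in six-well plates, incubated overnight, then exposed to 2 or 4 μM at 37 °C under 5% CO2 for one week. Colonies were fixed with 4% paraformaldehyde, stained with 0.5% crystal violet and photographed.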"}, "SiHa [13]": {"tested_on": "SiHa", "experiment": "Cell cycle arrest in human SiHa cells assessed as decrease in accumulation at S phase at 4 uM incubated up to 72 hrs by propidium iodide staining based flow cytometric analysis", "format": "functional", "summary_of_the_method": "as §4"}, "SiHa [14]": {"tested_on": "SiHa", "experiment": "Cell cycle arrest in human SiHa cells assessed as accumulation at G0/G1 phase at 4 uM after 24 hrs by propidium iodide staining based flow cytometric analysis (reference value: 69.9%)", "format": "functional", "summary_of_the_method": "as §2"}, "C-33-A [15]": {"tested_on": "C-33-A", "experiment": "Cell cycle arrest in human C33A cells assessed as accumulation at G0/G1 phase at 4 uM after 48 hrs by propidium iodide staining based flow cytometric analysis (reference value: 54.6%)", "format": "functional", "summary_of_the_method": "as §2"}, "[16]": {"molecular_target": "Casein kinase II subunit alpha (Homo sapiens) (UniProt P68400)", "sequence (P68400 whole entry, looked up)": "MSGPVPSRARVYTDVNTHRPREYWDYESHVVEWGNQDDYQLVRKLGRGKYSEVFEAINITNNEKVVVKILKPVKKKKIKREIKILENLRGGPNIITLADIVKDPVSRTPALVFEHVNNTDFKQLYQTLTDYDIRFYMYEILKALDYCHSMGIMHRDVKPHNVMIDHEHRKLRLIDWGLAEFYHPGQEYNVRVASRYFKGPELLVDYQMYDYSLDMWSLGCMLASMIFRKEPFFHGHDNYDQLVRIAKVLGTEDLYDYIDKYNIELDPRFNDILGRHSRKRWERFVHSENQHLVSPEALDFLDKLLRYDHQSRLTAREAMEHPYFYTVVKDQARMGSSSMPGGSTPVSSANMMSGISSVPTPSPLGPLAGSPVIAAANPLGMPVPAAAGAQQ", "experiment": "Potency index, ratio for inhibition activity of apigenin to test compound for inhibition of CK2alpha in human C33A cells after 48 hrs by Western blot analysis", "format": "cell-based", "conditions": "C-33-A", "summary_of_the_method": "as §3"}, "C-33-A [17]": {"tested_on": "C-33-A", "experiment": "Induction of apoptosis in human C33A cells assessed as early apoptotic cells at 4 uM after 48 hrs by Annexin V-FITC/PI double staining based flow cytometric analysis (reference value: 12.9%)", "format": "functional"}, "[18]": {"molecular_target": "T2, Protein E7 (Human papillomavirus 16)", "experiment": "Inhibition of Human papillomavirus type16 derived E7 in human CaSki cells assessed as decrease in cyclin-D1 protein expression at 2 to 4 uM after 48 hrs by Western blot analysis", "format": "cell-based", "conditions": "Ca-Ski", "summary_of_the_method": "as §1"}, "[19]": {"molecular_target": "T2, Protein E7 (Human papillomavirus 16)", "experiment": "Inhibition of Human papillomavirus type16 derived E7 in human SiHa cells assessed as decrease in cyclin-D1 protein expression at 2 to 4 uM after 48 hrs by Western blot analysis", "format": "cell-based", "summary_of_the_method": "as §1"}}, "note": "Active and inactive are the calls of the source. No cut-off for these calls is given here.", "data": [{"smiles": "O[C@]12C=C(c3nccc4c3[nH]c3ccccc34)[C@@H]3CCN(CCCC/C=C\\CC1)C[C@@]31C[C@@H]3/C=C\\CCCCN3[C@H]12", "note": "[MANZAMINE A]", "values": [{"measurement": "Activity", "setting": "SiHa [1]", "value": 27, "unit": "%"}, {"measurement": "inhibition", "setting": "[2]", "value": "Active"}, {"measurement": "Activity", "setting": "SiHa [3]", "value": 78.6, "unit": "%"}, {"measurement": "Ratio", "setting": "[4]", "value": 10}, {"measurement": "inhibition", "setting": "[5]", "value": "Active"}, {"measurement": "Activity", "setting": "Keratinocyte", "value": "Non-Toxic"}, {"measurement": "Activity", "setting": "C-33-A [6]", "value": 58.5, "unit": "%"}, {"measurement": "inhibition", "setting": "[7]", "value": "Active"}, {"measurement": "Activity", "setting": "HeLa [8]", "value": 14.1, "unit": "%"}, {"measurement": "Activity", "setting": "Ca-Ski", "value": 10.1, "unit": "%"}, {"measurement": "fold change (FC)", "setting": "SiHa [9]", "value": 1.2}, {"measurement": "Activity", "setting": "HeLa [10]", "value": 24.3, "unit": "%"}, {"measurement": "fold change (FC)", "setting": "SiHa [11]", "value": 1.2}, {"measurement": "inhibition", "setting": "HeLa [12]", "value": "Active"}, {"measurement": "Activity", "setting": "SiHa [13]", "value": "Active"}, {"measurement": "Activity", "setting": "SiHa [14]", "value": 85.3, "unit": "%"}, {"measurement": "Activity", "setting": "C-33-A [15]", "value": 44.2, "unit": "%"}, {"measurement": "Ratio", "setting": "[16]", "value": 10}, {"measurement": "Activity", "setting": "C-33-A [17]", "value": 9.7, "unit": "%"}, {"measurement": "inhibition", "setting": "[18]", "value": "Active"}, {"measurement": "inhibition", "setting": "[19]", "value": "Active"}]}]}
